The nature of experiment [1]: Inhibition of Klebsiella pneumoniae Beta-lactamase SHV-1. The method in brief:
(§1)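 Purified β-lactamase (final 0.25 μg/ml) was preincubated with inhibitor for 10 min at 37°C in […] phosphate, pH 7, with 10% DMSO final. Prewarmed nitrocefin was then added (final […] as printed). A490 was read every 30 s for 10 min at 37°C to give initial rates. IC50 was fitted by sigmoidal nonlinear regression, from at least two independent experiments, with 95% CI.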

Experiment [2] in a line: Inhibition of Enterobacter cloacae Beta-lactamase AmpC. The method in brief:
as §1

A short description of experiment [3]: Inhibition of Beta-lactamase TEM-1. The method in brief:
as §1

Another experiment relates to Escherichia coli. In words: Antibacterial activity against Escherichia coli by broth microdilution method. It counts as functional. The method in brief: (§2)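 Broth microdilution MICs per CLSI against clinical and ATCC isolates; stocks in distilled water, diluted with water or Mueller-Hinton broth, drug weights corrected for salt forms. Twofold series from 256 to 0.125 μg/ml or 25.6 to 0.0125 μg/ml. Inoculum 5 × 10^5 CFU/ml (final) by direct colony suspension. β-Lactamase inhibitors, when combined with a β-lactam, held constant at 4 μg/ml.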

Another experiment concerns Moraxella catarrhalis. In words: Antibacterial activity against Moraxella catarrhalis by broth microdilution method. It counts as functional. The method in brief: as §2
For a further experiment, the system named is Pseudomonas aeruginosa. In words: Antibacterial activity against Pseudomonas aeruginosa by broth microdilution method. It counts as functional. The method in brief: as §2
The next experiment concerns Klebsiella sp. In words: Antibacterial activity against Klebsiella sp. by broth microdilution method. It is filed as functional. The method in brief:
as §2

For the next experiment, the system named is Enterococcus sp. In words: Antibacterial activity against Enterococcus sp. by broth microdilution method. It counts as functional. The method in brief: as §2
For a further experiment, the system named is Enterobacter cloacae. In words: Antibacterial activity against Enterobacter cloacae by broth microdilution method. It counts as functional. The method in brief: as §2
Experiment [4] concerns Staphylococcus aureus. In words: Antibacterial activity against methicillin-susceptible Staphylococcus aureus by broth microdilution method. It counts as functional. The method in brief: as §2
For experiment [5], the system named is Staphylococcus aureus. In words: Antibacterial activity against methicillin-resistant Staphylococcus aureus by broth microdilution method. It counts as functional. The method in brief:
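CLSI broth microdilution MIC against clinical isolates. In β-lactam combinations the inhibitor was held constant at 4 μg/ml. Inoculum was prepared by direct colony suspension, final 5 × 10^5 CFU/ml.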

Another experiment relates to Citrobacter freundii. In words: Antibacterial activity against Citrobacter freundii by broth microdilution method. It counts as functional. The method in brief:
as §2

pIC50: −log10 of the molar value. ≈ marks a conversion by molar mass, not a printed value.

For the molecule `CC1(C)[C@H](C(=O)O)N2C(=O)C[C@H]2S1(=O)=O` [SULBACTAM], the pIC50 was 5.40 in [1], 4.92 in [2] and 5.97 in experiment [3].

Take `C[C@]1(Cn2ccnn2)[C@H](C(=O)O)N2C(=O)C[C@H]2S1(=O)=O` [TAZOBACTAM]: the negative-log IC50 (pIC50) in experiment [2] was 5.75; in [3] it was 7.85.

For the molecule `O=C(O)[C@H]1/C(=C/CO)O[C@@H]2CC(=O)N21` [CLAVULANIC ACID], the figures for the pIC50 in experiment [1], in experiment [2] and in experiment [3] were 7.55, 3.87 and 7.52, respectively.

On to `C/C=C1/C(=O)N2C(C(=O)O)=C3[C@@H](OC)CCC[C@@H]3[C@H]12`, for which the minimum inhibitory concentration (MIC) was above 25.6 µg/mL against Escherichia coli; above 25.6 µg/mL against Pseudomonas aeruginosa; 6.4 µg/mL (≈ 24.3 µM) in the experiment on Klebsiella sp.; above 25.6 µg/mL against Enterococcus sp.; above 25.6 µg/mL against Enterobacter cloacae; 0.8 µg/mL (≈ 3.04 µM) in the experiment with Staphylococcus aureus [4]. The molecule further returned an MIC in the experiment with Citrobacter freundii above 25.6 µg/mL. Further, the MIC50 in the experiment on Escherichia coli is above 25.6 µg/mL; with Moraxella catarrhalis it was 0.8 µg/mL (≈ 3.04 µM); against Klebsiella sp., above 25.6 µg/mL; against Enterobacter cloacae it was above 25.6 µg/mL; against Staphylococcus aureus [5], above 256 µg/mL. In addition, the MIC90 was above 25.6 µg/mL against Escherichia coli; 0.8 µg/mL (≈ 3.04 µM) against Moraxella catarrhalis; above 25.6 µg/mL in the experiment with Klebsiella sp.; above 25.6 µg/mL in the experiment on Enterobacter cloacae; above 256 µg/mL against Staphylococcus aureus [5]. Moreover, the pIC50 in experiment [1] is 6.82; in [2], 7.21; in experiment [3], 7.26.

The record behind these values is ChEMBL document CHEMBL1671647, “In vitro activity of LK-157, a novel tricyclic carbapenem as broad-spectrum {beta}-lactamase inhibitor” (Antimicrob Agents Chemother, 2009).
